By inhibition in vivo is commonly meant the relative decrease from the control value, in per cent. The term inhibition denotes the drop in the measured response relative to a control, in per cent. As a reminder, the ED50 is the dose at which the effect has come halfway, by size or by number of responders.

Active and inactive are the calls of the source. The calls are words filed in the database; no cut-off is given here.

Series [1] concerns Rattus norvegicus. The experiment in a line: Antiinflammatory activity against carrageenan-induced paw edema in Albino rat assessed as oedema inhibition relative to control at 40 mg/kg, po. The series is classed as functional. The method in brief: (§1)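 Rats given test compound orally; 30 min later, 0.2 mL of 1% carrageenan in 0.9% NaCl injected subcutaneously into plantar aponeurosis of the hind paw. Paw volume measured by water plethysmometer before and at 3 h. Mean paw-volume increase compared with a carrageenan-only control group of five rats. % inhibition = (1 − Gt/Gc) × 100. Values are means of three determinations.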

Series [2] can be described thus: Toxicity in ip dosed Albino mouse. The series is classed as organism-based. The note with it: in vivo, read-out: ALD50. The method in brief:
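Albino mice, 25–30 g, groups of 10, given test compounds intraperitoneally at different dose levels. Mortality per group recorded 24 h after dosing. Approximate 50% lethal dose (ALD50) calculated from mortality data by the Smith method.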

For series [3], the species on record is Oryctolagus cuniculus. As to the kind of experiment: Inhibition of rabbit microsomal COX at 10 uM. In outline: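 COX source: microsomal pellet from minced, homogenized rabbit distal colon mucosa in 0.1 M Tris, pH 8.0, used immediately. Microsomes preincubated with test agent 10 min at 37 °C in Tris-HCl pH 8.0 with 2 mM glutathione, 5 mM L-tryptophan and 1 µM haematin. Then 20 µM arachidonic acid plus [1-14C] tracer added for 5 min at 37 °C. PGE2 separated by isocratic HPLC; co-eluting radioactivity counted by scintillation. % inhibition calculated versus paired controls.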

The subject of series [4] is Rattus norvegicus. As to the kind of experiment: Antiinflammatory activity against carrageenan-induced paw edema in po dosed Albino rat assessed as oedema inhibition. The series is classed as functional. A general note: In the carrageenan paw model, swelling and tenderness develop within hours.
In series [5] the test system is Rattus norvegicus. As to the kind of experiment: Toxicity in rat assessed as incidence of hyperaemia at 400 mg/kg, po. The format is organism-based. Details: dose 400 mg/kg, route oral. Conditions: in vivo. In outline: (§2)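 Groups of 10 rats (200–230 g), fasted 24 h, dosed orally; controls untreated. Sacrificed 5 h after dosing. Stomach and small intestine examined under microscope for hyperaemia, epithelial shedding, petechiae, frank haemorrhage, erosion or discrete ulceration with or without perforation. Result expressed as percentage of animals affected.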

The subject of series [6] is Rattus norvegicus. The experiment in a line: Antiinflammatory activity against carrageenan-induced paw edema in Albino rat assessed as oedema inhibition relative to control at 20 mg/kg, po. The series is classed as functional. In outline:
as §1

Series [7] has as its system Rattus norvegicus. As to the kind of experiment: Antiinflammatory activity against carrageenan-induced paw edema in Albino rat assessed as oedema inhibition relative to control at 80 mg/kg, po. The format is functional. The method in brief:
as §1

The test system of series [8] is Rattus norvegicus. As to the kind of experiment: Toxicity in rat assessed as incidence of ulcer at 200 mg/kg, po. The format is organism-based. More on the design: dose 200 mg/kg, route oral. The note with it: in vivo. In outline: as §2
For series [9], the system named is Rattus norvegicus. The experiment in a line: Toxicity in rat assessed as incidence of hyperaemia at 200 mg/kg, po. Conditions: in vivo. The series is classed as organism-based. Details: dose 200 mg/kg, route oral. In outline:
as §2

For series [10], the system named is Rattus norvegicus. As to the kind of experiment: Toxicity in rat assessed as incidence of hyperaemia at 100 mg/kg, po. The format is organism-based. More on the design: dose 100 mg/kg, route oral. Conditions: in vivo. In outline:
as §2

In series [11] the test system is Rattus norvegicus. The experiment in a line: Toxicity in rat assessed as incidence of ulcer at 100 mg/kg, po. The format is organism-based. More on the design: dose 100 mg/kg, route oral. Conditions: in vivo. In outline:
as §2

Series [12] concerns Rattus norvegicus. As to the kind of experiment: Toxicity in rat assessed as incidence of ulcer at 400 mg/kg, po. The series is classed as organism-based. More on the design: dose 400 mg/kg, route oral. The note with it: in vivo. In outline:
as §2

As to `O=C(Oc1ccc(Cl)cc1C(=O)c1ccc(Cl)cc1)c1ccc(Cl)cc1`, the inhibition in vivo at 40 mg/kg in [1] came out at 48.5%. The LD50 in series [2] was above 1000 mg/kg. Moreover, the inhibition in series [3] came out at 60%. Also, in series [4], the ED50 stood at 65.5 mg/kg. Besides, the Activity in series [5] worked out at 100%; in [8] it was 10%; in series [9], 80%; in [10] it was 60%; in [11] it was 5%; in series [12], 15%. In series [6], the inhibition in vivo at 20 mg/kg amounted to 35.5%. In [7], the inhibition in vivo at 80 mg/kg came to 60.1%.

Consider `Cc1ccc(C(=O)Oc2ccc(C)cc2C(=O)c2ccccc2)cc1`, for which, in [1], the inhibition in vivo at 40 mg/kg came out at 29.4%. Moreover, the LD50 in [2] is above 1000 mg/kg. Moreover, the outcome in series [3] was inactive. In series [4], the median effective dose (ED50) was found to be 75.5 mg/kg. In addition, the Activity in [5] is on record as 55%; in series [8], 55%; in [9], 35%; in series [10] it was 20%; in series [11] it was 45%; in series [12], 80%. The inhibition in vivo at 20 mg/kg in [6] was found to be 15.5%. Also, the inhibition in vivo at 80 mg/kg in series [7] was 46.5%.

These data come from ChEMBL document CHEMBL1147917, “Synthesis and crystallographic analysis of benzophenone derivatives--the potential anti-inflammatory agents” (Bioorg Med Chem, 2007).
